Source: article PMC12246158 (Scientific Reports, 2025)

Tests used:
[1] = system: L. major promastigotes; test: Parasite counting method; assay type: cell-based; settings: microscopic counting, 24, 48 and 72 h at 24 °C
Method in brief: (§1)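 Promastigotes (L. major MRHO/IR/75/ER; L. tropica MRHO/IR/02/Mash10), grown in RPMI 1640 with 20% heat-inactivated FBS and pen-strep, were seeded at 1 × 10^6/mL in log phase. They were exposed to 3.12–1000 µM test compound (DMSO stock diluted in PBS) for 24, 48 and 72 h at 24 °C. Fixed parasites were counted daily in a Neubauer chamber at 400x. Triplicate; AmB 0.93 µM reference; repeated-measures ANOVA.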

[2] = system: L. tropica promastigotes; test: Parasite counting method; assay type: cell-based; settings: microscopic counting, 24, 48 and 72 h at 24 °C
Method in brief: as §1

[3] = system: L. major intracellular amastigotes; test: Anti-intracellular amastigote activity in J774A.1 macrophages; assay type: cell-based, L. major (MRHO/IR/75/ER); settings: Leishmania species not given
Method in brief: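 SI = CC50/IC50. For amastigotes, J774A.1 cells (10^5/well) were seeded on coverslips for 24 h at 37 °C, 5% CO2, then infected with stationary-phase metacyclic promastigotes (10:1) for 24 h. Test compound 1.32–1000 µM was added for 72 h, then cells were methanol-fixed and Giemsa-stained; amastigotes per 100 macrophages were counted. […] Triplicates.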

Row | Structure (SMILES) | effect on promastigote count (in words) [1] | effect on promastigote count (in words) [2] | reduction of the number of amastigotes toward the untreated negative control [3]
1 | CNC(=S)NN=Cc1ccc([N+](=O)[O-])cc1 [Compound 5f, 2-(4-Nitrobenzylidene)-N-methylhydrazine-1-carbothioamide] | significant reduction in promastigote count | significant reduction in promastigote count | –
2 | O=[N+]([O-])NC(=S)NN=Cc1ccc(Br)cc1 [Compound 5j, 2-(4-Bromobenzylidene)-N-nitrohydrazine-1-carbothioamide] | mild effect | mild effect | –
3 | CNC(=S)NN=Cc1ccc(Br)cc1 [Compound 5e, 2-(4-Bromobenzylidene)-N-methylhydrazine-1-carbothioamide] | significant reduction in promastigote count | significant reduction in promastigote count | –
4 | COc1ccc(C=NNC(=S)Nc2cccnc2)cc1OC [Compound 5o, 2-(3,4-Dimethoxybenzylidene)-N-(pyridin-3-yl)hydrazine-1-carbothioamide] | limited activity | limited activity | 20–25%
5 | CNC(=S)NN=Cc1ccc(O)c(OC)c1 [Compound 5b, 2-(4-Hydroxy-3-methoxybenzylidene)-N-methylhydrazine-1-carbothioamide] | significant reduction in promastigote count | significant reduction in promastigote count | –
6 | S=C(NN=Cc1ccc(Br)cc1)Nc1cccnc1 [Compound 5n, 2-(4-Bromobenzylidene)-N-(pyridin-3-yl)hydrazine-1-carbothioamide] | limited activity | limited activity | 20–25%
7 | CNC(=S)NN=Cc1ccc(OC)c(OC)c1 [Compound 5a, 2-(3,4-Dimethoxybenzylidene)-N-methylhydrazine-1-carbothioamide] | significant reduction in promastigote count | significant reduction in promastigote count | –
8 | CNC(=S)NN=Cc1ccc(C)cc1 [Compound 5c, N-Methyl-2-(4-methylbenzylidene)hydrazine-1-carbothioamide] | mild | mild | –
9 | CNC(=S)NN=Cc1ccc(OC)cc1 [Compound 5g, N-Methyl-2-(4-methoxybenzylidene)hydrazine-1-carbothioamide] | significant reduction in promastigote count | significant reduction in promastigote count | –
